≈ marks a conversion by molar mass, not a printed value. Each block holds one compound with its values, some of them ahead of it.
Legend:
[1] = molecular target: T1, Beta-3 adrenergic receptor (Homo sapiens, UniProt P13945); experiment: Agonist activity at human beta3 adrenergic receptor; format: functional
Target sequence in this assay (P13945 whole entry): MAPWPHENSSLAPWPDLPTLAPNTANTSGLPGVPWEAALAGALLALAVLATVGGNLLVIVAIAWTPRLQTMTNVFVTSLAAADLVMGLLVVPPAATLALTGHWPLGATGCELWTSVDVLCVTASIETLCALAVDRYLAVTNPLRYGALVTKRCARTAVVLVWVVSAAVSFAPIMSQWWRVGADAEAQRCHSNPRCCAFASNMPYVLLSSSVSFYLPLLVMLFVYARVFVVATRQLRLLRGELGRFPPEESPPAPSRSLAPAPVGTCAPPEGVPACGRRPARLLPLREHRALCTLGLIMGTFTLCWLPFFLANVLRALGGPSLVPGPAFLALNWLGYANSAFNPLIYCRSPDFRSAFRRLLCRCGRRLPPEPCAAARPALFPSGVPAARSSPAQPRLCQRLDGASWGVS

[2] = molecular target: T1, Beta-3 adrenergic receptor; experiment: Agonist activity at human beta3 adrenergic receptor relative to control; format: functional
Target sequence in this assay (P13945 whole entry, looked up): as the sequence (P13945 whole entry) above

[3] = molecular target: T2, Beta-1 adrenergic receptor (Homo sapiens, UniProt P08588); experiment: Agonist activity at human beta1 adrenergic receptor; format: functional
[4] = molecular target: T3, Beta-2 adrenergic receptor (Homo sapiens, UniProt P07550); experiment: Agonist activity at human beta2 adrenergic receptor; format: functional
[5] = Half life in iv dosed rat; format: ADME, organism-based; conditions: in vivo
[6] = Volume of distribution in rat; format: ADME, organism-based; conditions: in vivo
[7] = Oral bioavailability rat; format: ADME, organism-based; conditions: in vivo
[8] = Plasma clearance in iv dosed dog; format: ADME, organism-based, Canis lupus familiaris
[9] = (§1) Half life in iv dosed dog; format: ADME, organism-based, Canis lupus familiaris; conditions: in vivo
[10] = Volume of distribution in dog; format: ADME, organism-based, Canis lupus familiaris; conditions: in vivo
[11] = Oral bioavailability in dog; format: ADME, organism-based, Canis lupus familiaris; conditions: in vivo
[12] = Plasma clearance in iv dosed rhesus monkey; format: ADME, organism-based, Macaca mulatta
[13] = Half life in iv dosed rhesus monkey; format: ADME, organism-based, Macaca mulatta; conditions: in vivo
[14] = Volume of distribution in rhesus monkey; format: ADME, organism-based, Macaca mulatta; conditions: in vivo
[15] = Oral bioavailability in rhesus monkey; format: ADME, organism-based, Macaca mulatta; conditions: in vivo
Cytochrome P450 3A4 = Cytochrome P450 3A4 (Homo sapiens, UniProt P08684); experiment: Inhibition of CYP3A4; format: ADME
Cytochrome P450 2D6 = Cytochrome P450 2D6 (Homo sapiens, UniProt P10635); experiment: Inhibition of CYP2D6; format: ADME
Cytochrome P450 2C9 = Cytochrome P450 2C9 (Homo sapiens, UniProt P11712); experiment: Inhibition of CYP2C9; format: ADME
Cytochrome P450 2C8 = molecular target: T4, Cytochrome P450 2C8 (Homo sapiens, UniProt P10632); experiment: Inhibition of CYP2C8; format: ADME
T4 sequence (P10632 whole entry): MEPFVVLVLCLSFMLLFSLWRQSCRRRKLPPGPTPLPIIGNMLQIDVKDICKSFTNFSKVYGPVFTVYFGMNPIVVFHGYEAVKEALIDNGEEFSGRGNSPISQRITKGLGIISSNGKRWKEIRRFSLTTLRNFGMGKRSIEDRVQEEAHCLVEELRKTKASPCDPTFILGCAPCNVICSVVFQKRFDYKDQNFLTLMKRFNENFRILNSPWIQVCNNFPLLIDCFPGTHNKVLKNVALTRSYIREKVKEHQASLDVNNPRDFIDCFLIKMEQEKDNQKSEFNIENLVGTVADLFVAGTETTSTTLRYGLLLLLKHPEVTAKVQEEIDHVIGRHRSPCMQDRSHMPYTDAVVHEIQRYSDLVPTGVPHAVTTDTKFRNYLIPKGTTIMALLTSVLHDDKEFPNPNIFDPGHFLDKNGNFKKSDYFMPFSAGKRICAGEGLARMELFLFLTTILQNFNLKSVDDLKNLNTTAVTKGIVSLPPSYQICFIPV

[16] = Solubility of the compound at pH < 5.2; format: physicochemical
[17] = Solubility of the compound at pH 7.4; format: physicochemical; conditions: buffer
Nav1.5 = Nav1.5 (Homo sapiens, UniProt Q14524); experiment: Inhibition of human Nav1.5 at 30 uM
[18] = molecular target: Voltage-gated inwardly rectifying potassium channel KCNH2 (Homo sapiens, UniProt Q12809); experiment: Inhibition of human ERG
[19] = Metabolic stability in dog liver microsomes assessed as compound remaining after 45 mins; format: ADME, Canis lupus familiaris, Microsome; conditions: read-out: Stability
[20] = Metabolic stability in human liver microsomes assessed as compound remaining after 45 mins; format: ADME, Microsome; conditions: read-out: Stability
[21] = Metabolic stability in rat liver microsomes assessed as compound remaining after 45 mins; format: ADME, Microsome; conditions: read-out: Stability
[22] = Metabolic stability in rhesus monkey liver microsomes assessed as compound remaining after 45 mins; format: ADME, Macaca mulatta, Microsome; conditions: read-out: Stability
[23] = Mutagenic activity in Salmonella Typhimurium by AMES test in presence of S9 fraction; format: toxicity; conditions: salmonella enterica subsp. enterica serovar typhimurium, in the assay text read “5-fluorouracil forward mutation assay” for “AMES test”
[24] = molecular target: T2, Beta-1 adrenergic receptor; experiment: Binding affinity to human beta1 adrenergic receptor
[25] = molecular target: T3, Beta-2 adrenergic receptor; experiment: Binding affinity to human beta2 adrenergic receptor
[26] = Mutagenic activity in Salmonella Typhimurium assessed as 2 fold increase of revertants at 30 to 600 ug/plate by AMES test relative to control in presence of S9 fraction; format: toxicity; conditions: salmonella enterica subsp. enterica serovar typhimurium, in the assay text read “30 to 6000 ug/plate” for “30 to 600 ug/plate”
Procedure, shortened: (§2)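 Ames microbial mutagenesis assay in bacterial strains, run with and without S-9 metabolic activation. A positive response was defined as a 2-fold or greater increase in revertants over the control.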

[27] = Mutagenic activity in Salmonella Typhimurium assessed as 2 fold increase of revertants at 30 to 600 ug/plate by AMES test relative to control in absence of S9 fraction; format: toxicity; conditions: salmonella enterica subsp. enterica serovar typhimurium, in the assay text read “30 to 6000 ug/plate” for “30 to 600 ug/plate”; procedure, shortened: as §2
Canis familiaris = experiment: as §1; format: ADME, organism-based, Canis lupus familiaris; conditions: in vivo
Homo sapiens [28] = species on record: Homo sapiens; experiment: Selectivity ratio of human beta3 adrenergic receptor to human beta1 adrenergic receptor
Homo sapiens [29] = species on record: Homo sapiens; experiment: Selectivity ratio of human beta3 adrenergic receptor to human beta2 adrenergic receptor

T3 sequence (P07550 whole entry): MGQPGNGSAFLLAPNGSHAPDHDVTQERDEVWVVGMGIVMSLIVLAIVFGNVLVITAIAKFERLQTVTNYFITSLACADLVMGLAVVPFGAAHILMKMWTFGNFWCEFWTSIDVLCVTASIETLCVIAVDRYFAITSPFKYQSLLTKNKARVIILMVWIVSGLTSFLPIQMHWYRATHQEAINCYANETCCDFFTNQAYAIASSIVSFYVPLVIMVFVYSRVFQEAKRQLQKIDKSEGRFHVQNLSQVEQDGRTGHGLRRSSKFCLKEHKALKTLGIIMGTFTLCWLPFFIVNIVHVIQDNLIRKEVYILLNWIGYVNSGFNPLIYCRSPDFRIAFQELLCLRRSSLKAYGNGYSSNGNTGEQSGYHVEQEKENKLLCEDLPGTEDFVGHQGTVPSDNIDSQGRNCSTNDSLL
T2 sequence (P08588 whole entry): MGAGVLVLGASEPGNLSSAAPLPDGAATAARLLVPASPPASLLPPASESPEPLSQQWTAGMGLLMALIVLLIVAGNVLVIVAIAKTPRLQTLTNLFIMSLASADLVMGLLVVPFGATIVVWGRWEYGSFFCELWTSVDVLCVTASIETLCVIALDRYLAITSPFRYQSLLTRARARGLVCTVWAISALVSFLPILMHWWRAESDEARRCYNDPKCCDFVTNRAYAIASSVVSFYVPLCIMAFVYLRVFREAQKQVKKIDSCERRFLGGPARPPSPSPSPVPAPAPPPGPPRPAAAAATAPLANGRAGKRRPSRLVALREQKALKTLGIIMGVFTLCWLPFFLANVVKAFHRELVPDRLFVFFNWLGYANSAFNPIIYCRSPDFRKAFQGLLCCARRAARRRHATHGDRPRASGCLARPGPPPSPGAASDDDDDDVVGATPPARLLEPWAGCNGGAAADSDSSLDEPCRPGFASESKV
Sequence of Cytochrome P450 2D6 (P10635 whole entry): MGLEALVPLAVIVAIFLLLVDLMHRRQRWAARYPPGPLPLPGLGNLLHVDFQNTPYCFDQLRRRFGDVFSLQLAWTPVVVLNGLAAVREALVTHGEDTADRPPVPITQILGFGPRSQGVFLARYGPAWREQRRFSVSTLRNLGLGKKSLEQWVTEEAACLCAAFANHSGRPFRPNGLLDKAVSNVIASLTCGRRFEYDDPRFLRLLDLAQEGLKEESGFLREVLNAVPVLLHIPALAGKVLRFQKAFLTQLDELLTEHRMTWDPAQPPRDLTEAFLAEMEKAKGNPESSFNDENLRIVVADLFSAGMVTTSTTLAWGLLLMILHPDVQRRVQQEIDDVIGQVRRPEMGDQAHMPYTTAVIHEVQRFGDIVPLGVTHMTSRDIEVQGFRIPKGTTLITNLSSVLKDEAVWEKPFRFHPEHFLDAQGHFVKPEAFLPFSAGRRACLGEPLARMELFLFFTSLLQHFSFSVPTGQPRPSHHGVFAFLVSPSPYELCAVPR
Sequence of Cytochrome P450 3A4 (P08684 whole entry): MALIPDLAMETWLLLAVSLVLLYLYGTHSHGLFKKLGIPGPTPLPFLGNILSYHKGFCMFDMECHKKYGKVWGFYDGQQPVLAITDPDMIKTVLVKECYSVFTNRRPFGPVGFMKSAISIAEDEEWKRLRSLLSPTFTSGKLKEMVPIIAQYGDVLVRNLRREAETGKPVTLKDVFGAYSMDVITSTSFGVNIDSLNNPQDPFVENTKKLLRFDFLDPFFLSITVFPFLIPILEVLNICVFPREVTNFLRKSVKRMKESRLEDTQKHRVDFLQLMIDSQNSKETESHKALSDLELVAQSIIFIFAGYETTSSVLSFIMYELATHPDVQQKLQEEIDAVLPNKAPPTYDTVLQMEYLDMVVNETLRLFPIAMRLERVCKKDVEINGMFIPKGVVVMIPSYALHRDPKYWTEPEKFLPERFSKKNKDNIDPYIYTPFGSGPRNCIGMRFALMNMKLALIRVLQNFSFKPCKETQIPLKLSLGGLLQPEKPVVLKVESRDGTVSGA
Sequence of Cytochrome P450 2C9 (P11712 whole entry): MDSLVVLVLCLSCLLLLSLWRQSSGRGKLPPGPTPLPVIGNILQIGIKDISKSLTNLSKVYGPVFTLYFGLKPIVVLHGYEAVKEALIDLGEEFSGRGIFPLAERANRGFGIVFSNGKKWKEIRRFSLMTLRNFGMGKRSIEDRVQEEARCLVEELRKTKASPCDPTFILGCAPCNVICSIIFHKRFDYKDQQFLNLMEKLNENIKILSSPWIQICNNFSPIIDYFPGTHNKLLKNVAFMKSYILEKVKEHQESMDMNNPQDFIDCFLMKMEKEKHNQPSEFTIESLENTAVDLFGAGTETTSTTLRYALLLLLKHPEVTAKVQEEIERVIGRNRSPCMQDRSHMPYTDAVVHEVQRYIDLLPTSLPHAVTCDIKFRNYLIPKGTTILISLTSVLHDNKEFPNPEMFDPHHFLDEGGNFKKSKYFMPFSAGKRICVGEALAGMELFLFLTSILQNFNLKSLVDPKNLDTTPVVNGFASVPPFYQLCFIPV
Sequence of Voltage-gated inwardly rectifying potassium channel KCNH2 (Q12809 whole entry): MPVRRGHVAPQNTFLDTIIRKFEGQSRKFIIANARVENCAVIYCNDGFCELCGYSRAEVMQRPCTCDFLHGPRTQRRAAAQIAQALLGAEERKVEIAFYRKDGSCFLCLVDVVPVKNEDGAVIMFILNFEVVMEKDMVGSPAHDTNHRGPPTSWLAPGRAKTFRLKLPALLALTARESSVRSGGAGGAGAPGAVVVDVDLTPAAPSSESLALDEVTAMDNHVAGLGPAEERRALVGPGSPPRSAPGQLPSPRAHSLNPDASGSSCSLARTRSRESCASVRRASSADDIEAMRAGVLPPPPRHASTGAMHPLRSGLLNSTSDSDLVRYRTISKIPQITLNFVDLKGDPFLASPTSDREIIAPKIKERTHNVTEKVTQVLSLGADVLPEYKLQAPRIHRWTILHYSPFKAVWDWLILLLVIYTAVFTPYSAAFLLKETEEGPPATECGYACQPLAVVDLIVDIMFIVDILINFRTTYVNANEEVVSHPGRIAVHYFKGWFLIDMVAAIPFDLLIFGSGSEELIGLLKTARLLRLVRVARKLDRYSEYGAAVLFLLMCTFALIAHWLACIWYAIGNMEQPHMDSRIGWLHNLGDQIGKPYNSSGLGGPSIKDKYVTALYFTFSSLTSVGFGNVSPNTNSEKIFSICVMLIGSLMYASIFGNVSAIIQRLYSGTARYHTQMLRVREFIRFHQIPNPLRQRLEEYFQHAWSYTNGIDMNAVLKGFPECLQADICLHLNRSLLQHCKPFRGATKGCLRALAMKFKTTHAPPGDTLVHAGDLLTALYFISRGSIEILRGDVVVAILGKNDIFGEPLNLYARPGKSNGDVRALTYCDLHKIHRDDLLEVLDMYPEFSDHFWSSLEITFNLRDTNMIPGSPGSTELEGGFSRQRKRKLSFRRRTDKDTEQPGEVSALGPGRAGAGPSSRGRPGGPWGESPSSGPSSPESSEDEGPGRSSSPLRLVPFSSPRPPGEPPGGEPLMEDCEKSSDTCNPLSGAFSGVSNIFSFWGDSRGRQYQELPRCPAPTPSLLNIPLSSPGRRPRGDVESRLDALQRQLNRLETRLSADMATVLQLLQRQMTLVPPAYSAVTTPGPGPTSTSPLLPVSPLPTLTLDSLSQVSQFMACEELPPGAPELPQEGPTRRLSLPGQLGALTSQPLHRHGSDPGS

EC50 ([1]; read-out: EC50): 15 nM
Activity [2]: 101%
IC50 [3]: 2930 nM
IC50 [4]: 2180 nM
SMILES: O=S(=O)(Nc1ccc(CC2CC[C@H]([C@H](O)c3ccccc3)N2)cc1)c1ccc(-c2nc(-c3ccc(C(F)(F)F)cc3)cs2)cc1 (mixture of isomers)

EC50 ([1]; read-out: EC50): 2030 nM
Activity [2]: 89%
IC50 [3]: 1780 nM
IC50 [4]: 3530 nM
SMILES: O=S(=O)(Nc1ccc(CC2CC[C@@H]([C@@H](O)c3ccccc3)N2)cc1)c1ccc(-c2nc(-c3ccc(C(F)(F)F)cc3)cs2)cc1 (mixture of isomers)

half-life [5]: 7.7 h
Vd [6]: 5.8 L/kg
bioavailability [7]: 12%
clearance [8]: 23 mL/min/kg
half-life [9]: 8.3 h
Vd [10]: 14 L/kg
bioavailability [11]: 18%
clearance [12]: 43.4 mL/min/kg
half-life [13]: 9.9 h
Vd [14]: 26.4 L/kg
bioavailability [15]: 14%
EC50 ([1]; read-out: EC50): 0.98 nM
Activity [2]: 99%
IC50 [3]: > 20000 nM
IC50 [4]: > 20000 nM
INH (Cytochrome P450 3A4): > 100 µM
INH (Cytochrome P450 2D6): 2.2 µM
INH (Cytochrome P450 2C9): > 100 µM
INH (Cytochrome P450 2C8): > 100 µM
solubility [16]: > 1800 µg/mL
solubility [17]: 1300 µg/mL (≈ 3.08 mM)
remaining at 0.75 h [19]: 23%
remaining at 0.75 h [20]: 40%
remaining at 0.75 h [21]: 13%
remaining at 0.75 h [22]: 77%
IC50 [24]: > 20000 nM
IC50 [25]: > 20000 nM
SMILES: Nc1nc(CC(=O)Nc2ccc(C[C@@H]3CC[C@H]([C@H](O)c4ccccc4)N3)cc2)cs1
inhibition at 30 µM (Nav1.5): 26%
IC50 [18]: 11200 nM
Activity [23]: Non-toxic

SMILES: Nc1ccc(C[C@@H]2CC[C@H]([C@H](O)c3ccccc3)N2)cc1
Activity [26]: Non-toxic
Activity [27]: Non-toxic

EC50 ([1]; read-out: EC50): 83 nM
Activity [2]: 76%
IC50 [3]: 242 nM
IC50 [4]: 297 nM
INH (Cytochrome P450 3A4): > 50 µM
INH (Cytochrome P450 2D6): > 50 µM
SMILES: O=S(=O)(Nc1ccc(C[C@H]2CC[C@H]([C@H](O)c3ccccc3)N2)cc1)c1ccc(-c2nc(-c3ccc(C(F)(F)F)cc3)cs2)cc1

EC50 ([1]; read-out: EC50): 11 nM
Activity [2]: 95%
IC50 [3]: 1040 nM
IC50 [4]: 780 nM
SMILES: O=S(=O)(Nc1ccc(CCNC[C@H](O)c2ccccc2)cc1)c1ccc(-c2nc(-c3ccc(C(F)(F)F)cc3)cs2)cc1

EC50 ([1]; read-out: EC50): 81 nM
Activity [2]: 104%
IC50 [3]: 2150 nM
IC50 [4]: 3530 nM
SMILES: O=S(=O)(Nc1ccc(CC2CC[C@@H]([C@H](O)c3ccccc3)N2)cc1)c1ccc(-c2nc(-c3ccc(C(F)(F)F)cc3)cs2)cc1 (mixture of isomers)

EC50 ([1]; read-out: EC50): 1310 nM
Activity [2]: 104%
IC50 [3]: 1520 nM
IC50 [4]: 2790 nM
SMILES: O=S(=O)(Nc1ccc(CC2CC[C@H]([C@@H](O)c3ccccc3)N2)cc1)c1ccc(-c2nc(-c3ccc(C(F)(F)F)cc3)cs2)cc1 (mixture of isomers)

EC50 ([1]; read-out: EC50): 4.1 nM
Activity [2]: 95%
IC50 [3]: 2190 nM
IC50 [4]: 2510 nM
INH (Cytochrome P450 3A4): > 50 µM
INH (Cytochrome P450 2D6): > 50 µM
SMILES: O=S(=O)(Nc1ccc(C[C@@H]2CC[C@H]([C@H](O)c3ccccc3)N2)cc1)c1ccc(-c2nc(-c3ccc(C(F)(F)F)cc3)cs2)cc1

EC50 [1]: Not Active
SMILES: CC(Cc1ccc(NS(=O)(=O)c2ccc(-c3nc(-c4ccc(C(F)(F)F)cc4)cs3)cc2)cc1)NC(C)[C@H](O)c1ccccc1 (mixture of isomers)

half-life [5]: 8.1 h
Vd [6]: 23 L/kg
t1/2 (Canis familiaris): 14 h
Vd [10]: 12 L/kg
Vd [14]: 6.2 L/kg
Selectivity ratio (Homo sapiens [28]): 1000
Selectivity ratio (Homo sapiens [29]): 1000
SMILES: O=S(=O)(Nc1ccc(CCNC[C@H](O)c2cccnc2)cc1)c1ccc(-c2nc(-c3ccc(C(F)(F)F)cc3)cs2)cc1
